# Source: ChEMBL document CHEMBL1124161, “4-Hydroxy-3-quinolinecarboxamides with antiarthritic and analgesic activities” (J Med Chem, 1988)
# Active and inactive are the calls of the source. No cut-off for these calls is given here.
# Experiments:
# [1] = test system: Mus musculus; assay: Analgesic activity against acetic acid induced writhing test in mouse after peroral administration; assay type: functional; conditions: Mus musculus, po; read-out: ED50
# [2] = test system: Rattus norvegicus; assay: Antiinflammatory activity against carrageenan-induced foot edema in rat after peroral administration of 300 mg/kg; IA=Inactive; assay type: functional, organism-based; design: dose 300 mg/kg
# [3] = test system: Mus musculus; assay: Analgesic activity against acetic acid induced writhing test in mouse after peroral administration (treatment was 6 hr before testing); assay type: functional; conditions: po
# Procedure, shortened: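 Groups of 10 female mice (20–22 g), fasted 7 h, dosed orally 6 h before ip injection of 0.2 mL 1% aqueous acetic acid. Stretching and writhing movements counted from minute 5 to 20 after irritant. ED50 evaluated graphically or by computerized least-squares curve fitting.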
# [4] = test system: Rattus norvegicus; assay: Ulcerogenic effect against gastric ulcer in rats after oral administration; assay type: functional, Stomach
# Procedure, shortened: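 Groups of eight female rats (120–150 g), fasted 24 h, dosed orally; killed 7 h later and stomachs scored. Ulceration index = (mean ulcer degree × rats with ulcers / number of rats) × 100, ulcers being scores above 0.5. ED100 (index 100, max 300) read graphically.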
# [5] = test system: Rattus norvegicus; assay: Anti-arthritis activity against adjuvant-induced arthritis in rats after peroral administration; assay type: functional; conditions: Rattus norvegicus, po; read-out: ED50
# Procedure, shortened: (§1)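 Groups of five male Lewis rats, 40–50 days old, given intraplantar injection in right hind paw of 0.6 mg Mycobacterium butyricum in 0.1 mL Bayol 55. Drug given in food from adjuvant day to day 17. Injected and noninjected hind paw volumes measured day 17 against normal controls. ED50 by least-squares curve fitting or Litchfield–Wilcoxon probit.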
# [6] = test system: Rattus norvegicus; assay: Antiinflammatory activity against carrageenan-induced foot edema in rat after peroral administration; assay type: functional; conditions: po
# Procedure, shortened: (§2)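 Groups of eight male Sprague-Dawley rats (150–180 g) dosed orally at the time of subplantar injection of 0.5 mg carrageenin. Paw volume difference measured before and 5 h after injection. Expressed as ED40, estimated graphically or by Litchfield–Wilcoxon probit analysis.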
# [7] = test system: Rattus norvegicus; assay: Antiarthritis activity against adjuvant-induced arthritis in rats after peroral administration; range is (1.9-5.3); assay type: functional; conditions: po; procedure, shortened: as §1
# [8] = test system: Rattus norvegicus; assay: Ulcerogenic effect against intestinal ulcer in rats after oral administration; assay type: functional
# Procedure, shortened: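 Nonfasted male rats (150–180 g) killed 24 h after oral dosing, and intestinal ulcers scored. Ulceration index = (mean degree × rats with ulcers / rats) × 100. ED100 (index 100) determined graphically.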
# [9] = target: T1, Polyunsaturated fatty acid 5-lipoxygenase (Rattus norvegicus, UniProt P12527); assay: Inhibition of 5-lipoxygenase from rat peritoneal neutrophils in vitro
# T1 sequence (P12527 whole entry): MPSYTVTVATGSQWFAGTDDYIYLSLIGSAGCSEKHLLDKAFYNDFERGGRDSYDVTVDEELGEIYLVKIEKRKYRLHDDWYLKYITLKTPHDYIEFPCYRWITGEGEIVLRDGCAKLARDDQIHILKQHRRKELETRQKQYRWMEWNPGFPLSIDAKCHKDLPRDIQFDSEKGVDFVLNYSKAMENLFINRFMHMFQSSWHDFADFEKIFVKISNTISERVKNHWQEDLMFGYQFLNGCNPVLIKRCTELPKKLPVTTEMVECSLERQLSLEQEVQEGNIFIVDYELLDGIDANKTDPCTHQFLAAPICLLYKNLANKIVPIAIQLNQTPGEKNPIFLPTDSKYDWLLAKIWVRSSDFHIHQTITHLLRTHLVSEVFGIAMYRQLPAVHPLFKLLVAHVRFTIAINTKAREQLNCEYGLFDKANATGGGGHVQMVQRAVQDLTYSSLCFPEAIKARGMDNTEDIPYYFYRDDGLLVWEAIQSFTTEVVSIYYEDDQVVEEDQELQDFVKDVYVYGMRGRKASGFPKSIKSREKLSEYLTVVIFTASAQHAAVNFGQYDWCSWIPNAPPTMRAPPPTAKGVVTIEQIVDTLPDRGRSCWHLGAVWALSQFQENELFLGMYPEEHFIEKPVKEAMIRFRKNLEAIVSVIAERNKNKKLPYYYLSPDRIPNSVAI
# [10] = target: T2, Cyclooxygenase (Bos taurus, UniProt O62664+O62698); assay: Inhibition of bovine Prostaglandin G/H synthase in seminal vesicle microsomes in vitro
# T2 sequence (O62664 whole entry): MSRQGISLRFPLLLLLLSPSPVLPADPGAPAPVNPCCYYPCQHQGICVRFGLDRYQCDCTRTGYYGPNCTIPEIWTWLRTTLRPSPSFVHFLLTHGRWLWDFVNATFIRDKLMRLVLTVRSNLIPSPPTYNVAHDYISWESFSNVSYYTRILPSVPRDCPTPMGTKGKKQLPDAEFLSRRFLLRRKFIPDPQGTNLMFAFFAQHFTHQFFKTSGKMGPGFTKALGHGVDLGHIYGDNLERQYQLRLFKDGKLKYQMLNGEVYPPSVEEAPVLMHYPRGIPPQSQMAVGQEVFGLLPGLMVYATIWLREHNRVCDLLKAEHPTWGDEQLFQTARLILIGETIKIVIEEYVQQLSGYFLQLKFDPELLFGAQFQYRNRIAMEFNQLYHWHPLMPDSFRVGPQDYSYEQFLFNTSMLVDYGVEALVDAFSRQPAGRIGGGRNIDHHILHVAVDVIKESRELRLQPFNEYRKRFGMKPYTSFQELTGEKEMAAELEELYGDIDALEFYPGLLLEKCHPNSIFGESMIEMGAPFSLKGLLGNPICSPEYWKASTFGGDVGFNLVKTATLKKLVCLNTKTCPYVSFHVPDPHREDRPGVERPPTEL
# T2 sequence (O62698 whole entry): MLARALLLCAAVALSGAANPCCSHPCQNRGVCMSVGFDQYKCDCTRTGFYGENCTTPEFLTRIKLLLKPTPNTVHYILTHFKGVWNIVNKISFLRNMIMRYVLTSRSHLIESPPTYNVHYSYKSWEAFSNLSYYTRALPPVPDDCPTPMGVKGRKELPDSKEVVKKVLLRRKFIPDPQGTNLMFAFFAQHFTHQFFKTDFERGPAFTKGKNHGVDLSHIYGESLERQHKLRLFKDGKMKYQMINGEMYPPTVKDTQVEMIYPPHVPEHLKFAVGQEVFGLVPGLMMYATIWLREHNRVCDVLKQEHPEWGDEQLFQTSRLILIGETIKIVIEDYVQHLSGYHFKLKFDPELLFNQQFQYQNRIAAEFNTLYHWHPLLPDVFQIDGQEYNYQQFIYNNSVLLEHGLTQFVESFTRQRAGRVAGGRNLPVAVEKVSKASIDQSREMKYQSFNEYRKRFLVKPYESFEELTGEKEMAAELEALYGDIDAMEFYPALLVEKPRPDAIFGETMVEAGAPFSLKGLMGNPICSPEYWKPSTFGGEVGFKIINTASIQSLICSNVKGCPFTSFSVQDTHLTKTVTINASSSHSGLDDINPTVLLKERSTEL
# [11] = test system: Rattus norvegicus; assay: Antiinflammatory activity against carrageenan-induced foot edema in rat after peroral administration of 25 mg/kg; IA means Inactive; assay type: functional, organism-based; design: dose 25 mg/kg
# [12] = test system: Rattus norvegicus; assay: Antiinflammatory activity against carrageenan-induced foot edema after peroral administration in rat; assay type: functional; conditions: po; procedure, shortened: as §2
# [13] = test system: Rattus norvegicus; assay: Antiarthritis activity against adjuvant-induced arthritis in rats at 25 mg/kg; IA=Inactive; assay type: functional, organism-based; design: dose 25 mg/kg
# [14] = test system: Mus musculus; assay: Analgesic activity against acetic acid induced writhing test in mouse after peroral administration at 100 mg/kg; IA=Inactive
# [15] = test system: Mus musculus; assay: Analgesic activity against acetic acid induced writhing test in mouse after peroral administration of 100 mg/kg; IA=Inactive; assay type: functional, organism-based; design: dose 100 mg/kg
# Procedure, shortened: (§3)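 Female mice (20–22 g), groups of 10, fasted 7 h; drug given orally 30 min before intraperitoneal injection of 0.2 mL 1% aqueous acetic acid. Stretching/writhing movements counted from minute 5 to 20 after irritant.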
# [16] = test system: Rattus norvegicus; assay: Antiinflammatory activity against carrageenan-induced foot edema in rat after peroral administration of 100 mg/kg; IA=Inactive; assay type: functional, organism-based; design: dose 100 mg/kg
# [17] = test system: Mus musculus; assay: Analgesic activity against acetic acid induced writhing test in mouse administered po at 100 mg/kg; IA=Inactive; assay type: functional, organism-based; design: dose 100 mg/kg; procedure, shortened: as §3
# [18] = test system: Rattus norvegicus; assay: Antiarthritis activity against adjuvant-induced arthritis in rats administered po at 10 mg/kg; IA=Inactive; assay type: functional, organism-based; design: dose 10 mg/kg
# [19] = test system: Rattus norvegicus; assay: Antiinflammatory activity against carrageenan-induced foot edema in rat administered po at 100 mg/kg; IA=Inactive; assay type: functional, organism-based; design: dose 100 mg/kg
# [20] = test system: Rattus norvegicus; assay: Antiarthritis activity against adjuvant-induced arthritis in rats administered po at 10 mg/kg; IA= Inactive; assay type: functional, organism-based; design: dose 10 mg/kg
smiles,measurement,setting,value
O=C(Nc1nccs1)c1cnc2cc(Cl)ccc2c1O,ED50,[1],> 100 mg/kg
same,ED50,[2],inactive
CC[C@H](N)c1nc2c(C(F)(F)F)cccc2c(O)c1C(=O)Nc1nccs1,ED50,[1],35 mg/kg
same,ED50,[3],30 mg/kg
same,ED100,[4],80 mg/kg
same,ED50,[5],5 mg/kg
same,ED40,[6],10 mg/kg
same,ED50,[7],3.1 mg/kg
same,ED100,[8],>100 mg/kg
same,IC50,[9],18 µM
same,IC50,[10],1.4 µM
COCc1nc2c(C(F)(F)F)cccc2c(O)c1C(=O)Nc1nccs1,ED50,[1],25 mg/kg
same,ED50,[11],inactive
CC(C)(C)C(O)c1nc2c(C(F)(F)F)cccc2c(O)c1C(=O)Nc1nccs1 (stereo unspecified),ED50,[1],50 mg/kg
same,ED50,[5],1.5 mg/kg
same,ED40,[12],4 mg/kg
O=C(Nc1nccs1)c1c(CO)nc2c(C(F)(F)F)cccc2c1O,ED50,[13],inactive
same,ED50,[14],inactive
CCCCC(O)c1nc2c(C(F)(F)F)cccc2c(O)c1C(=O)Nc1nccs1 (stereo unspecified),ED50,[1],≥ 100 mg/kg
same,ED50,[5],> 20 mg/kg
same,ED40,[12],> 100 mg/kg
Cn1ccnc1NC(=O)c1c(C(F)(F)F)nc2c(C(F)(F)F)cccc2c1O,ED50,[15],inactive
same,ED50,[16],inactive
CC(C)c1ccc2nc(C(F)(F)F)c(C(=O)Nc3nccs3)c(O)c2c1,ED50,[1],> 100 mg/kg
same,ED50,[16],inactive
O=C(Nc1nccs1)c1c(C(O)C2CCCCC2)nc2c(C(F)(F)F)cccc2c1O (stereo unspecified),ED50,[17],inactive
same,ED50,[18],inactive
same,ED40,[12],> 100 mg/kg
O=C(Nc1nccs1)c1c(C(O)c2ccccc2)nc2c(C(F)(F)F)cccc2c1O (stereo unspecified),ED50,[17],inactive
same,ED40,[19],inactive
same,ED50,[20],inactive
